This passage reports nonsense suppression results from the RNAGym collection of RNA variant scans (doi:10.1101/gad.245936.114).

B1: tRNA (parent)
chain: CUCUCGGUAGCCAAGUUGGUUUAAGGCGCAAGACUUUAAUUUAUCACUACGAAAUCUUGAGAUCGGGCGUUCGACUCGCCCCCGGGAGAUUUUUUCCUCGAGCAA

Fewer inactive variants are shown than the library holds.

The variants in the data set derive from B1. Briefly: nonsense suppression (GFP-seq) (ratio to wild type); higher = more function; SUP4oc tRNA, yeast GFP reporter sort-seq. Put shortly: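 Yeast carrying genome-integrated SUP4oc tRNA variants from a library with ~3% random mutations were grown in raffinose/galactose medium with 80 mg/L adenine. Each strain also carried a galactose-driven GFP ochre reporter and RFP. Cells were sorted into GFP/RFP bins, and each bin was Illumina-sequenced (phred ≥30). Nonsense suppression (GFPSEQ) is the bin median GFP/RFP, weighted by each variant's estimated cell share per bin, relative to wild-type SUP4oc; variants needed ≥100 reads and ≥30 cells.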
In the case of UUCUCGGUAGCCAAGUUGGUUUAAGGCGCAAGACUUUAAUUUAUCACUACGAAAUCUUGAGACCGGGCGUUCGACUCGCCCCCGGGAGAUUUUUUCCUCGAGCAA, the nonsense suppression is at most 0.026.
CACUCGGUAGCCAAGUUGGUUUCAGGCGCAAGACUUUAAUUUAUCACUACGAAAUCUUGAGAUCGGGCGUUCGACUCGCCCCCGGGAGAUUUUUUCCUCGAGCAA: the nonsense suppression is at most 0.026.
Take UCCUCGGUAGCCAAGUUGGUUUAAGGCGCAAGACUUUAAUUUAUCACUACGAACUCUUGAUAUCGGGCGUUCGACACGCCCCCGGGAGAUUUUUUCCUCGAGCAA: the nonsense suppression is at most 0.026.
The same measure for CACUCGGUAGCCAAGUUGGUUUAAGGCGCAAGGCUUUAAUUUAUCACUACGAAAUCUUGAGAUCGGGCGUUCGACUCGCCCCCGGGAGAUUUUUUCCUCGAGCAA: at most 0.026; for UGCUCGGUAGCCAAGUUGGGUUAAGGCGAAAGACUUUAAUUUAUCACUACGAAAUCUUGAGAUCGGGCGUUCGACUCGCCCCCGGGAGAUUUUUUCCUCGAGCAA: at most 0.026.
As to CAGUCGGUAGCCAAGUUGGUUUAAGGGGGAAGUCUUUAAUUUAUCACUACGAAAUCUUGAGAUCGGGCGUUCGACUCGCCCCCGGGAGAUUUUUUCCUCGAGCAA, the nonsense suppression was at most 0.026.
For CACUCGGUAGCCAAGUUGGUUUAAGGCGCAAGACUUUAAUUUAUCACUACGAAAUCUUGGGAUCGGGCGUUCGACUCGCCCCCGGGAGAUUUUUUCCUCGAGCAA, the nonsense suppression was determined as 0.0755.
Under CACUCGGUAGCCCAGUUGGUUUAAGGCGCAAGACUUUAAUUUAUCACUACGAAAUCUUGAGAUCGGGCGUUCGACUCGCCCCCGGGAGAUUUUUUCCUCGAGCAA stands at most 0.026; under CACUCGGUAGCCUAGUUGGUUUAAGGCGCAAGACUUUAAUUUAUCACUACGAAAUCUUGAGAUCGGGCGUUCGACUCGCCCCCGGGAGAUUUUUUCCUCGAGCAA, 0.0284; under CACUCGGUAGCCAAGUUGGUUUAAGGCGCACGACUUUAAUUUAUCACUACGAAAUCUUGAGCUCGGGCGUUCGACUCUCCCCCGGGUGAUUUUUUCCUCGAGCAA, at most 0.026.
With UUCUCGGUAGCCAAGUUGGUUUAAGGCGCAAGACUUUAAUUUAUCACUACGAAAUCUUGAGAUCGGCCGUUCGACUCGCCCCCGGGAGAUUUUUUCCUCGAGCAA, the nonsense suppression is at most 0.026.
Under UUCACGGUAGCCAAGUUGGUUUAAGGCGCAAGACUUUAAUUUAUCACUACGAAAUCUUGAGAUCGGGCGUUCGACUCGCCCCCGGGAGAUUUUUUCCUCGAGCAA stands 0.0473; under UUCUCGGUAGCCAAGUUGGUUUAAGGCGCAAGACUUUAAUUUAUCACUACGAAAGCUGGAGAUCGGGCGUUCGACUCGCCCCCGGGAGAUUUUUUCCUCGAGCAA, at most 0.026.
The same measure for UUCUCGGUAGCCAAGUUGGAUUAAGGCGCAAGACUUUAAUUUAUCACUACGAAAUCUUGAGAUCGGGCGUUCCACUCGCCCCCGGGAGAUUUUUUCCUCGAGCAA: 0.722; for UUCUCGGUAGCCAAGUUGGUUUAAGGCGCAAGACUUUAAUUUAUCACUACGAAAUCUUGAGAUCGGGCGUUCGACUCGCCCCCGCGAGCUUUUUUCCUCGAGCAA: at most 0.026.
The same measure for CACUCGGUAGCCAAGUUGGUUUAAGGCGCUAGACUUUAAUUUAUCACUACGAAAUCUUGAGAUCGGGCGUUCGACUCGCCCCCGGGAGAUUUUUUCCUCGAGCAA: 0.031; for CACUCGGUAGCAAAGUUGGUUUAAGGCGCAAGACUUUAAUUUAUCACUACGAAAUCUUGAGAUCGGGCGUUCGACUCGCCCCCGGGAGAUUUUUUCCUCGAGCAA: at most 0.026; for CACUCGGUAGCCAAGUUGGUUUAGAGCGCAAGACUUUAAUUUAUCACUACGAAAUCUUGAGAUCGGGCGUUCGACUCGCCCCCGGGAGAUUUUUUCCUCGAGCAA: at most 0.026.
On to UUCUCGGUAGCCAAGUCGGUUUAAGGCGCAAGACUUUAAUUUAUCACUACGAAAUCUUGAGAUCGGGCGUUCGACUCGCCGCCGGGAGAUUUUUUCCUCGAGCAA, for which the nonsense suppression was at most 0.026.
Under UUCGUGGUAGCCAAGUUGGUUUAAGGCGCAGGACUUUAAUUUAUCACUACGAAAUCUUGAGAUCGGGCGUUCGACUCGCCACCGGGAGAUUUUUUCCUCGAGCAA stands at most 0.026; under UUCUCGGUAGCCAAGUUGGUUUAAGGCGCAAGACUUUAAUUUAUCACUACGAAAUCUUGAGAUCGGGCGUGCGACUCGCCCCCGGGAGAUUUUUUCCUCGAGCAA, at most 0.026; under UUCUCGGUAGCCAAGUUGGUUUAAGGCGCAAGACUUUAAUUUAUCACUACGAAAUCUUGAGAUCGGGCCUUCCACUCGCCCCCGGGAGAUUUUUUCCUCGAGCAA, at most 0.026.
Under CACUCGGUAGCCAAGUUGGUUUAAGGCGCAUGGCUUUAAUUUAUCACUACGAAAUCUAGAGAUCGGGCGUUCGACUCGCCCCCGGGAGAUUUUUUCCUCGAGCAA stands at most 0.026; under UUCUCGGUAGCCAAGUUGGUUUAAGGCGCAAGACAUUAAUUUAUCACUACGAAAUCUUGAGAUCGGGCGUUCGACUAGCCCCCUGGAGAUUUUUUCCUCGAGCAA, at most 0.026.
Under UUCUCGGUAGCCAAGUGGGUUUAAGGCGCAAGACUUUAAUUUAUCACUACGAAAUCUUGAGAUCGGGCGUUCGACUCGCCCCCGGGAGAUUUUUUCCUCGAGCAA stands at most 0.026; under UGCUCGGUAGCCAAGUUUGUUUAAGGCGCAAGACUUUAAUUUAUCACUACGAAAUCUUGAGAUCGGGCGUUCGACUCGCCCCCGGGAGAUUUUUUCCUCGAGCAA, at most 0.026; under UUCUCGGUAGCCAAGUUGGUUUAAGGCGCAAGACUUUAAUUUAUCACUACGAAAUCUUGAGAUCGGGCGUUCGACUCACCCCCGGGAGAUUUUUUCCUCGAGCAA, 0.0525.
